Most compounds without a hit are left out; they make up all but 2.4% or so of the library.
CASP6 VEID inh – inhibitors of human caspase-6 | actives 0.53% (n = 350,000) | inhibition, % at 12.5 µM | purified caspase-6, Z-VEID-R110 cleavage fluorescence | AID 686996 | P55212;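 active means mean inhibition across replicates at least about 35%, with every replicate also reaching that limit, limit read from the data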
Target sequence (P55212 24-179 limits assumed): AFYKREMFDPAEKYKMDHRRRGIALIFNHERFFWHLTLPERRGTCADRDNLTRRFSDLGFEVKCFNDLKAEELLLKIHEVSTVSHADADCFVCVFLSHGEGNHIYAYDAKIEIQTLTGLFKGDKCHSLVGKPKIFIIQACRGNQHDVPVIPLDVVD
Target sequence (P55212 194-293 limits assumed): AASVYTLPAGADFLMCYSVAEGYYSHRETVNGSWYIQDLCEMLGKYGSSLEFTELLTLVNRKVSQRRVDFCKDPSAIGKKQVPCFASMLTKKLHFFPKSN
ERAP1 inh – blocks human ERAP1 aminopeptidase activity | Q9NZ08 | recombinant ERAP1, Leu-AMC fluorescence, 60 min | inhibition, % at 10.7 µM | actives 0.15% (n = 340,000);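 active means mean replicate inhibition of at least 30%, or all replicates individually reaching that 30% level; inactive means mean below 30% and not every replicate reaching it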
Ecoli rRNA inh – selective bacterial rRNA inhibition in E. coli | GFP signal change (wild-type ribosome), % (test concentration not listed) | actives 1.6% (n = 350,000) | E. coli WT GFP vs humanized-ribosome RFP mutants, fluorescence, 24 h; hits give low values; DMSO median 0, no signal -100;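 active means significant combined selectivity score with lowered wild-type GFP, culture density cut under 30%, mutant RFP and density less affected; inactive means any of these conditions unmet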
PGC1a acetyl inh – modulators of PGC1a acetylation; actives 0.17% (n = 350,000); AID 651687; U2OS PGC1a acetylation, AlphaScreen anti-acetyl-lysine; with virally co-expressed GCN5 acetyltransferase; inhibition, % at 15.6 µM;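 active means every replicate shows inhibition of at least 40%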
S100A4 inh HTS – S100A4-myosin IIA interaction inhibition | S100A4/TAMRA-MyoIIA peptide fluorescence polarization | AID 652163 | actives 0.14% (n = 360,000) | inhibition, % at 10.7 µM;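 active means mean inhibition of at least 70% across replicates, with every replicate also reaching that level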
Target sequence (P26447 whole entry, looked up): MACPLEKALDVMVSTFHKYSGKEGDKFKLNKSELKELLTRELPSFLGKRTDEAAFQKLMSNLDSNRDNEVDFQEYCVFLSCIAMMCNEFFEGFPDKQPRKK
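Material: human S100A4 monomer with TAMRA-labelled myosin IIA peptide; buffer or medium: HEPES pH 7.2 with CaCl2, KCl, NaCl, DTT, Triton; compound dosing: one concentration per compound; schedule: 5 min incubation before reading; benchmarks: neutral control DMSO, positive control TFP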
ARNT TACC3 PPI – disruptors of human ARNT/TACC3 interaction | Q9Y6A5 | AlphaScreen His-ARNT PAS-B/GST-TACC3 binding, luminescence; TACC3 fragment carries E629A point mutation | inhibition, % at 9.99 µM | actives 0.66% (n = 390,000);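 active means mean inhibition of replicates at least 50% and at least half of replicates each reaching 50%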
Numbers stand for hits; - = inactive; . = no result shown; ! = not active in a repeat.

SMILES	CASP6 VEID inh	ERAP1 inh	Ecoli rRNA inh	PGC1a acetyl inh	S100A4 inh HTS	ARNT TACC3 PPI
O=C(CC1CC1)N[C@@H]1CC[C@H](CCNS(=O)(=O)c2ccc(F)cc2)O[C@@H]1CO	-	-	-	-	-	-
CO[C@@H]1CN(C)C(=O)c2ccc(NC(=O)C3CC3)cc2OC[C@H](C)N(Cc2ccc(F)cc2)C[C@H]1C	-	-	-	.	-	-
CC(C)[C@@H]1C(=O)N[C@@H](c2ccc(F)cc2)CC=CC[C@H](C)Oc2ccccc2C(=O)N1C (mixture of isomers)	.	.	-	.	.	.
COc1cccc(CNC(=O)C[C@H]2C=C[C@H](NC(=O)C3CC3)[C@@H](CO)O2)c1	-	-	-	-	-	-
O=C(O)c1cc(-c2ccco2)nn1-c1cccc(Cl)c1	45.6	-	-	.	-	-
C=CCn1c(O)c(C2=c3ccccc3=NC2=O)sc1=Nc1ccc(O)cc1	-	-	-8.0	-	-	-
O=C(Nc1ccc(OCc2ccccc2)cc1)Nc1ccccc1C(=O)NCCCN1CCOCC1	-	-	-22	-	-	-
CCN(CC)CCCNC(=O)c1ccc(CS(=O)(=O)c2ccccc2OC)o1	-	-	-	-	-	-
Cc1ccc(NC(=O)c2ccc(NCCCN3CCC(C)CC3)c([N+](=O)[O-])c2)cc1F	-	-	-25	-	-	-
CCN(CC)c1ccc(C(=S)NC2CCCCC2)cc1	-	-	-21	-	-	-
CC(=O)n1cc(/C=N/NC(=O)c2cccc(O)c2)c2ccccc21	-	-	-22.6	-	-	-
Brc1ccc(-n2cnc(-c3ccccc3)c2)cc1	-	-	-14.6	-	-	-
CCOC(=O)c1c(C)nc(C)c(C(=O)OCC)c1-c1cccnc1	-	-	-	.	-	-
COc1ccc(CNC(=O)N(C)C[C@@H]2OCc3ccccc3-c3c(n(C)c4ccccc34)C(=O)N([C@@H](C)CO)C[C@@H]2C)cc1	-	.	-19!	.	-	.
O=C(O)CCN1C(=O)/C(=C/c2ccc(-c3nc4ccccc4s3)o2)SC1=S	.	.	.	-	.	63.5
c1ccc(CSc2ncnc3sccc23)cc1	-	-	-27.4	.	-	-
COc1ccc(N2CCN(S(=O)(=O)c3ccc(OC)cc3)CC2)cc1	-	-	-	-	-	-
Cc1cc(C)c2nc(NNC(=O)c3cc(=O)c4ccccc4o3)sc2c1	-	.	-26.6	-	-	-
C[C@@H]1CN([C@H](C)CO)C(=O)c2cc(-c3ccc(F)cc3)cnc2O[C@H]1CN(C)Cc1cncnc1	-	-	-	.	107	-
CNC[C@H]1Oc2cc(C#Cc3ccc(OC)cc3)ccc2S(=O)(=O)N([C@H](C)CO)C[C@@H]1C	-	-	-	-	-	-
COCC(=O)N1[C@@H](C#N)[C@H](c2ccc(-c3cccc(F)c3)cc2)[C@@H]1CO	-	-	-	-	116.2	-
CCN1CCN(c2ccc(S(=O)(=O)N3CCCCC3)cc2NC(=O)/C=C/c2ccc(F)cc2)CC1	-	-	-	.	-	-
COc1cc(/C=C/C(=O)OCC(=O)c2ccc3c(c2)NC(=O)CO3)ccc1OC(F)F	-	37.2	-	-	-	-
Cc1ccccc1S(=O)(=O)N(C)C[C@@H]1OCc2cnnn2CCCC(=O)N([C@@H](C)CO)C[C@H]1C	-	-	-	-	112!	-
CCCN1[C@H](C(=O)N[C@H](C)c2ccccc2)[C@@H](CO)[C@@H]2Cn3c(cccc3=O)[C@@H]21	-	-	-	-	-	.
SMILES	CASP6 VEID inh	ERAP1 inh	Ecoli rRNA inh	PGC1a acetyl inh	S100A4 inh HTS	ARNT TACC3 PPI
CN(C)S(=O)(=O)c1cccc(NC(=O)c2cc3c(cc2Cl)N2CCCCCC2=NS3(=O)=O)c1	-	-	-	.	-	-
CCNC(=O)[C@@H]1[C@@H](CO)[C@@H]2Cn3c(ccc(-c4cccc(C(=O)N(C)C)c4)c3=O)[C@H]1N2	-	-	-	-	-	.
COc1ccc(C2(C)CC(C)(C)Nc3ccccc32)cc1 (stereo not drawn)	-	-	-29	-	-	-
O=[N+]([O-])c1ccc(-c2cn(-c3ccc(Cl)cc3)cn2)cc1	-	-	-	.	-	.
O=c1nc2ccc(Cl)cn2c2ccc(S(=O)(=O)N3CCOCC3)cc12	-	-	-	-	-	-
C[C@@H]1CN([C@H](C)CO)C(=O)CCCn2nncc2CO[C@H]1CN(C)C(=O)Nc1ccccc1F	-	-	-	-	-	-
CCOC(=O)c1ccc(N2C(=O)CC(N3CCC(O)(c4ccc(Br)cc4)CC3)C2=O)cc1 (stereo not drawn)	.	.	.	47	.	-
CCOC(=O)/C(C#N)=N/Nc1c(C)n(C)n(-c2ccccc2)c1=O	-	-	-	-	-	.
C[C@@H]1CCCCO[C@H](CN(C)C(=O)C2CCCCC2)[C@H](C)CN([C@@H](C)CO)C(=O)c2cc(NC(=O)C3CCCCC3)ccc2O1	-	-	-	-	-	-
CN1c2ccc(C#Cc3cccnc3)cc2[C@@H]2[C@@H](CCN2S(=O)(=O)c2ccccc2F)[C@@H]1CO	-	-	-	-	120	-
O=c1oc(-c2cc3ccccc3o2)nc2sc3c(c12)CCCC3	-	-	-22.8	-	-	-
O=C(c1ccccn1)N1CC2(C1)[C@H](c1ccccc1)[C@@H](CO)N2Cc1ccc(F)cc1	-	-	-	-	-	.
O=C(Nc1nnc(C2=COCCO2)o1)c1ccc([N+](=O)[O-])cc1	-	-	-	-	-	41
CCOC(=O)c1c(C)[nH]c(C(=O)C(C)OC(=O)c2cnc(C)cn2)c1C (stereo not drawn)	-	-	-25.5	-	-	-
Cc1ccc(NC(=O)COCC(=O)Nc2ccc(C)cc2)cc1	-	-	-	-	-	-
O=C(NC[C@H]1CC[C@@H]2[C@@H](CN2S(=O)(=O)c2ccccc2[N+](=O)[O-])O1)C1CCCC1	-	-	.	.	-	.
CN(CC(=O)Nc1cccc(F)c1)C(=O)CCCc1c[nH]c2ccccc12	-	-	-26	-	-	-
O=S(=O)(c1cccs1)N1CCCCN2[C@H](CO)[C@H](c3ccc(C4=CCCCC4)cc3)[C@@H]2C1	-	-	.	-	-	-
COc1ccccc1N(CC(=O)NCCSc1ccccc1)S(=O)(=O)c1ccccc1	-	-	-31	-	-	-
N=C1/C(=C\c2coc3ccccc3c2=O)C(=O)N=C2SC(c3ccncc3)=NN12	41.0	-	-15.2	-	-	-
Nc1ccccc1C(=O)NNc1c2ccccc2nc2ccccc12	-	-	-19.6	-	-	-
CCc1ccc(OCC(=O)O/N=C(\N)c2ccccn2)cc1	-	-	-22.4	-	-	.
Cc1ccc(NS(=O)(=O)c2cccc(C(=O)Nc3cccnc3)c2)c(C)c1	-	-	-45.0	-	-	-
O=C(C1CC1)N1[C@@H](CO)[C@@H](c2ccccc2)C12CN(Cc1cccc(Cl)c1)C2	-	-	-	-	-	.
S=C(NN=C(c1ccccc1)c1ccccn1)N(Cc1ccccn1)Cc1ccccn1	-	-	-	.	-	66.3
O=C(CCN1CCCCC1)N[C@H]1CC[C@@H](CCNS(=O)(=O)c2ccc(Cl)cc2)O[C@H]1CO	-	-	-	-	82	-
